Active and inactive are the calls of the source. The calls are words filed in the database; no cut-off is given here.
Assays:
CYP2C9 = CYP2C9 (Homo sapiens, UniProt P11712); assay: Inhibition of human CYP2C9 at 10 uM; type: ADME
[1] = Stability in pH 7.4 PBS buffer assessed as parent compound remaining; type: physicochemical
Method in brief: (§1)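 Aqueous stability measured after 48 h incubation, in PBS pH 7.4 or in 1:1 PBS/acetonitrile; reported as % parent remaining.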

[2] = biological target: Epidermal growth factor receptor (Homo sapiens) (UniProt P00533); assay: Displacement of [125I]EGF from human EGFR at 10 uM
Chain of Epidermal growth factor receptor (Homo sapiens) (P00533 whole entry): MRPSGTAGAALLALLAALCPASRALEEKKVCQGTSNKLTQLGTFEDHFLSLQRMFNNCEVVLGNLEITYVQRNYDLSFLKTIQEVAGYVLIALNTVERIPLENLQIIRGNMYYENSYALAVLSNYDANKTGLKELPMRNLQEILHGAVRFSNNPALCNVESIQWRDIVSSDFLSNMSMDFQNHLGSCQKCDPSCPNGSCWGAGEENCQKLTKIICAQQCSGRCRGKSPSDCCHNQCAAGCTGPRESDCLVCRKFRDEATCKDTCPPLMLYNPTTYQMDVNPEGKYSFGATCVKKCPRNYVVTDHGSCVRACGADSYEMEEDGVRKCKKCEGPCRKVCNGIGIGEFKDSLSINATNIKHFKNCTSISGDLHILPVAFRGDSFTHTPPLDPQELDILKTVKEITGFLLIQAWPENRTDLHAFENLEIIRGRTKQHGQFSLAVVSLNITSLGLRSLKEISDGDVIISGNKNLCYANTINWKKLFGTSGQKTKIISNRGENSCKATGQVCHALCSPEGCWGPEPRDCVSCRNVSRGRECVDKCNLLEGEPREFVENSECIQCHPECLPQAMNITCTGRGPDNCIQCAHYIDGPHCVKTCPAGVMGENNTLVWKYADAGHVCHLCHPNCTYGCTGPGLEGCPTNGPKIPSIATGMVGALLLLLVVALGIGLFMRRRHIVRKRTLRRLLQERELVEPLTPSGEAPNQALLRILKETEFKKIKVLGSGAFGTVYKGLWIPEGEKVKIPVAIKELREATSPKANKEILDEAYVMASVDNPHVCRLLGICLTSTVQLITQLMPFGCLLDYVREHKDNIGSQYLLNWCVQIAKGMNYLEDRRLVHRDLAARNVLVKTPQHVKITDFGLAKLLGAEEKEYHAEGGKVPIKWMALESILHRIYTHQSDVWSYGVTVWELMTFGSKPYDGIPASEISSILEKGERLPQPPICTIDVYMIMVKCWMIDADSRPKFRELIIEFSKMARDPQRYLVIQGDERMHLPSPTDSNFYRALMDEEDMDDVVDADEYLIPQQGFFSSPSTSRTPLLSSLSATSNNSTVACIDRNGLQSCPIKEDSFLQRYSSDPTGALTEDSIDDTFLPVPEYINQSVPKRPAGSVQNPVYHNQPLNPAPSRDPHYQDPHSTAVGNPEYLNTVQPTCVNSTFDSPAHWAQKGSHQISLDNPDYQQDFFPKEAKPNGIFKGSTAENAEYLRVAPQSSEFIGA

[3] = Drug concentration in C57BL/6 mouse brain at 1 mg/kg, ip administered as single dose measured after 120 mins by LC/MS analysis based RACE assay; type: ADME, organism-based; parameters: dose 1 mg/kg, route intraperitoneal; conditions: read-out: Drug uptake
Method in brief: (§2)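 Brain tissue taken at the terminal 120 min point after one intraperitoneal dose (1, 5 or 10 mg/kg) in C57BL/6 mice, 3 per group, with a vehicle cohort. Drug level measured by LC/MS, averaging two injections per sample; reported as mean ± standard deviation, μM.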

[4] = biological target: T1, GABA-A receptor; anion channel (Homo sapiens) (UniProt P14867+P47870+P18507+P28472+P48169+Q99928+Q9UN88+P34903+O00591+O14764+Q8N1C3+P18505+P78334+P47869+P31644+Q16445); assay: Displacement of ABC from rat GABAA receptor central muscimol site at 10 uM; type: protein-complex assay; conditions: target entry is the homologue from another species
[5] = biological target: Prostaglandin E2 receptor EP4 subtype (Homo sapiens) (UniProt P35408); assay: Displacement of [3H]prostaglandin E2 from human EP4 […] at 10 uM
[6] = biological target: Alpha-1B adrenergic receptor (Rattus norvegicus) (UniProt P15823); assay: Displacement of [3H]prazosin from rat adrenergic alpha1B receptor at 10 uM
[7] = system: Venezuelan equine encephalitis virus; assay: Antiviral activity against Venezuelan equine encephalitis virus TC83 infected in C3H/HeN mouse assessed as mouse survival at […], ip BID for 4 days dosed 4 hrs before viral infection (reference value: 14%); type: functional; conditions: route intraperitoneal
[8] = biological target: Platelet-activating factor receptor (Homo sapiens) (UniProt P25105); assay: Displacement of [3H]PAF from human PAF receptor at 10 uM
Chain of Platelet-activating factor receptor (Homo sapiens) (P25105 whole entry): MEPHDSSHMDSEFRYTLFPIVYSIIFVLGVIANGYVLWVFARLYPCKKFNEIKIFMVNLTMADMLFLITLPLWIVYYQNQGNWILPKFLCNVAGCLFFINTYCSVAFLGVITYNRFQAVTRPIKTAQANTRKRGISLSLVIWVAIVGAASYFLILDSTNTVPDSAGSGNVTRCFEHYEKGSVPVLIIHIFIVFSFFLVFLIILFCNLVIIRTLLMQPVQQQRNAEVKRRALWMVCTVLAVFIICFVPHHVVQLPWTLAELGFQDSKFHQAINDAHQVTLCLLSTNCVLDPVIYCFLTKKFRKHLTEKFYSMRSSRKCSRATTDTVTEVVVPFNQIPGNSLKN

[9] = biological target: Gamma-aminobutyric acid type B receptor subunit 1 (Homo sapiens) (UniProt Q9UBS5); assay: Displacement of [3H]CGP-54626 from human GABA B1A receptor at 10 uM
[10] = biological target: Histamine H1 receptor (Homo sapiens) (UniProt P35367); assay: Displacement of [3H]pyrilamine from human histamine H1 receptor at 10 uM
Chain of Histamine H1 receptor (Homo sapiens) (P35367 whole entry): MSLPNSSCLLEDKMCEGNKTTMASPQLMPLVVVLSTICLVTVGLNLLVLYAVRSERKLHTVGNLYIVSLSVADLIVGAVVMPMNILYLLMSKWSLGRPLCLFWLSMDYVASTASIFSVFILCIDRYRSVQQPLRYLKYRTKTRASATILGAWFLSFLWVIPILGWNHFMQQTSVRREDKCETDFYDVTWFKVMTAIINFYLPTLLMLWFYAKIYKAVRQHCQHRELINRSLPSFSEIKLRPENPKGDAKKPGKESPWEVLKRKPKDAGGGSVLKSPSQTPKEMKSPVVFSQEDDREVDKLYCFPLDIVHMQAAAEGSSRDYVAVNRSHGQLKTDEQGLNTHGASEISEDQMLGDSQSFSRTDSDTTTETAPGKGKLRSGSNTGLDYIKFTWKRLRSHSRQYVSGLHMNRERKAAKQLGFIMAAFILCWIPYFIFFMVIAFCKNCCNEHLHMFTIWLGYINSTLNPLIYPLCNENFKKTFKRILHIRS

[11] = biological target: Alpha-2A adrenergic receptor (Homo sapiens) (UniProt P08913); assay: Displacement of [3H]MK-912 from human adrenergic alpha2A receptor at 10 uM
Chain of Alpha-2A adrenergic receptor (Homo sapiens) (P08913 whole entry): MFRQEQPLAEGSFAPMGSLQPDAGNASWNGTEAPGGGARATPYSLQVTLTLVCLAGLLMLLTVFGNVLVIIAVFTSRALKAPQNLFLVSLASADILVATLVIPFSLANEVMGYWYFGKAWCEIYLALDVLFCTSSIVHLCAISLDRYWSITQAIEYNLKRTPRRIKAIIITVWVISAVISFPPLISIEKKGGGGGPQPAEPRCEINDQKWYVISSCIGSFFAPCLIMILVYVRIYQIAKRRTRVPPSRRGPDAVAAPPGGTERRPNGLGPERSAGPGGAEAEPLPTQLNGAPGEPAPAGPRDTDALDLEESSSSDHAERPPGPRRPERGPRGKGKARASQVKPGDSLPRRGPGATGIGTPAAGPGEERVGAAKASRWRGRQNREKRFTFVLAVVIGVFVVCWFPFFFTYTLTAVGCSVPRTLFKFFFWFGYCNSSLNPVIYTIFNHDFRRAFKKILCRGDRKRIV

Mus musculus [12] = assay: Toxicity in Venezuelan equine encephalitis virus TC83 infected C3H/HeN mouse assessed as induction of hunched posture at 40 mg/kg/day, ip BID for 4 days; type: organism-based; parameters: route intraperitoneal; conditions: in vivo, 96 h
Plasma = assay: Stability in mouse plasma assessed as parent compound remaining after 3 hrs; type: ADME, cell-free
[13] = biological target: Adenosine receptor A1 (Homo sapiens) (UniProt P30542); assay: Displacement of [3H]DPCPX from human adenosine A1 receptor at 10 uM
Chain of Adenosine receptor A1 (Homo sapiens) (P30542 whole entry): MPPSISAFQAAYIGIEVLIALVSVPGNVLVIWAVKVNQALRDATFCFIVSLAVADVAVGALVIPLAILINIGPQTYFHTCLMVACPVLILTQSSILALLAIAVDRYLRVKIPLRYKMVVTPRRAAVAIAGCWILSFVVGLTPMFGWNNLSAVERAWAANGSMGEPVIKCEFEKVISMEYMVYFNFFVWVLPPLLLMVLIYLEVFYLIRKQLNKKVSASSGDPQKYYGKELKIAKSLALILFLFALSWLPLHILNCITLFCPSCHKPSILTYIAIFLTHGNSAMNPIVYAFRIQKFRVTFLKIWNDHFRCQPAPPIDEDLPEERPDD

[14] = biological target: Acetylcholine receptor subunit alpha (Homo sapiens) (UniProt P02708); assay: Displacement of [125I]alpha-Bungarotoxin from human nAchR alpha1 bungarotoxin binding site at 10 uM
[15] = biological target: Neuropeptide Y receptor type 1 (Homo sapiens) (UniProt P25929); assay: Displacement of [125I]Peptide YY from human neuropeptide Y Y1 receptor at 10 uM
[16] = biological target: Muscarinic acetylcholine receptor M3 (Homo sapiens) (UniProt P20309); assay: Displacement of [3H]N-Methylscopolamine from human muscarinic M3 receptor at 10 uM
[17] = system: Venezuelan equine encephalitis virus; assay: Antiviral activity against Venezuelan equine encephalitis virus TrD infected in Vero 76 cells assessed as reduction in viral titer at 5 uM by crystal violet staining based microplaque assay relative to untreated control; type: functional, organism-based
Mus musculus [18] = assay: Toxicity in Venezuelan equine encephalitis virus TC83 infected C3H/HeN mouse assessed as induction of ruffled fur at 5 mg/kg/day, ip BID for 4 days; type: organism-based; parameters: route intraperitoneal; conditions: in vivo, 96 h
[19] = Drug concentration in C57BL/6 mouse brain at 10 mg/kg, ip administered as single dose measured after 120 mins by LC/MS analysis based RACE assay; type: ADME, organism-based; parameters: dose 10 mg/kg, route intraperitoneal; conditions: read-out: Drug uptake; method in brief: as §2
hERG (KCNH2) = hERG (KCNH2) (Homo sapiens, UniProt Q12809); assay: Displacement of [3H]astemizole from human ERG channel at 10 uM; conditions: probe [3H]astemizole
Cytochrome P450 1A2 = Cytochrome P450 1A2 (Homo sapiens, UniProt P05177); assay: Inhibition of human CYP1A2 at 10 uM; type: ADME
Chain of Cytochrome P450 1A2 (P05177 whole entry): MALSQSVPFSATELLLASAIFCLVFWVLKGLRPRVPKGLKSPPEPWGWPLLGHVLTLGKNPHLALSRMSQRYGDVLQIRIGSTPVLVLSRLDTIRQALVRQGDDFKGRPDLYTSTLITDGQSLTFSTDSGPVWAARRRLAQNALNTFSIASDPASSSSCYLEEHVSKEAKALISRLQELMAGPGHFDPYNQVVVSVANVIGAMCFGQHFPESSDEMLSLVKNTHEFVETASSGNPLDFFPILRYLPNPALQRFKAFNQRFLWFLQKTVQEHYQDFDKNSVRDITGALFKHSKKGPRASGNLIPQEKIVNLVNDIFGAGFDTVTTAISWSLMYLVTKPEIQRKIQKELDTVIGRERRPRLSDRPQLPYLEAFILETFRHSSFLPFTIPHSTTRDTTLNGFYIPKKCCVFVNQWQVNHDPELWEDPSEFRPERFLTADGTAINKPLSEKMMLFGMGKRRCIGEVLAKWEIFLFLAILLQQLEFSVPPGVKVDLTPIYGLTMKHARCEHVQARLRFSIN
Method in brief: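 Human CYP inhibition run with reference inhibitors as controls: α-naphthoflavone for CYP1A2 and ketoconazole for CYP3A4.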

[20] = biological target: 5-hydroxytryptamine receptor 3A (Homo sapiens) (UniProt P46098); assay: Displacement of [3H]GR-65630 from human 5HT3 receptor at 10 uM
Chain of 5-hydroxytryptamine receptor 3A (Homo sapiens) (P46098 whole entry): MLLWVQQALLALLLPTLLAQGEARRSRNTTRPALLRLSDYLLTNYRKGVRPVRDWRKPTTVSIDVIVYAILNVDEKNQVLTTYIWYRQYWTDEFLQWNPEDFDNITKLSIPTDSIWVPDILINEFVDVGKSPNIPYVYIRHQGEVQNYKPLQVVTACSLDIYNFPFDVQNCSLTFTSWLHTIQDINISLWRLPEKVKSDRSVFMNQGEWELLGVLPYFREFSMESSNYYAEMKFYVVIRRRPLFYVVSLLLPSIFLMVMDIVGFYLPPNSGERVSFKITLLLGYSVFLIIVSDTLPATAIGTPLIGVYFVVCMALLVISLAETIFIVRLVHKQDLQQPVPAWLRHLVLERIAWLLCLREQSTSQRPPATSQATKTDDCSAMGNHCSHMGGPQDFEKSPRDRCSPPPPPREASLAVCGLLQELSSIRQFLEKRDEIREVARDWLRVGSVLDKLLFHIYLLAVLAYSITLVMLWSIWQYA

[21] = Cytotoxicity against african green monkey Vero 76 cells after 3 days by Celltiter-Glo reagent based assay; type: cell-based; conditions: chlorocebus sabaeus, vero 76, 72 h
Method in brief: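 Vero 76 cells were seeded overnight at 12 000/well and given an 8-point 2-fold compound series (20 mM DMSO stock) in EMEM/10% FBS with no virus. Viability was read by CellTiter-Glo after 3 days relative to untreated cells. Run in duplicate; CC50 from a four-parameter logistic or sigmoidal fit.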

Mus musculus [22] = assay: Toxicity in Venezuelan equine encephalitis virus TC83 infected C3H/HeN mouse assessed as body weight loss at 40 mg/kg/day, ip BID for 4 days; type: organism-based; parameters: route intraperitoneal; conditions: in vivo, 96 h
[23] = system: Venezuelan equine encephalitis virus; assay: Antiviral activity against Venezuelan equine encephalitis virus TrD infected in Vero 76 cells assessed as reduction in viral titer at 1 uM by crystal violet staining based microplaque assay relative to untreated control; type: functional
[24] = Plasma concentration in C57BL/6 mouse at 10 mg/kg, ip administered as single dose measured after 20 mins by LC/MS analysis based RACE assay; type: ADME, organism-based; parameters: dose 10 mg/kg, route intraperitoneal
Method in brief: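 Single intraperitoneal dose of 1, 5 or 10 mg/kg given to C57BL/6 mice, 3 mice per dose and time point, with a vehicle-control cohort. Plasma was sampled at 20 and 120 min post-dose and drug level measured by LC/MS. Each time point averaged two injections (<20% difference); values are means ± standard deviation in μM.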

Rattus norvegicus [25] = organism: Rattus norvegicus; assay: Displacement of radioligand from rat sodium channel site 2 at 10 uM
[26] = Stability in 1:1 PBS/acetonitrile assessed as parent compound remaining; type: physicochemical; conditions: buffer; method in brief: as §1
Rattus norvegicus [27] = organism: Rattus norvegicus; assay: Displacement of [125I]triiodothyronine from rat thyroid hormone receptor 10 uM
[28] = biological target: D(3) dopamine receptor (Homo sapiens) (UniProt P35462); assay: Displacement of [3H]spiperone from human dopamine D3 receptor at 10 uM
Chain of D(3) dopamine receptor (Homo sapiens) (P35462 whole entry): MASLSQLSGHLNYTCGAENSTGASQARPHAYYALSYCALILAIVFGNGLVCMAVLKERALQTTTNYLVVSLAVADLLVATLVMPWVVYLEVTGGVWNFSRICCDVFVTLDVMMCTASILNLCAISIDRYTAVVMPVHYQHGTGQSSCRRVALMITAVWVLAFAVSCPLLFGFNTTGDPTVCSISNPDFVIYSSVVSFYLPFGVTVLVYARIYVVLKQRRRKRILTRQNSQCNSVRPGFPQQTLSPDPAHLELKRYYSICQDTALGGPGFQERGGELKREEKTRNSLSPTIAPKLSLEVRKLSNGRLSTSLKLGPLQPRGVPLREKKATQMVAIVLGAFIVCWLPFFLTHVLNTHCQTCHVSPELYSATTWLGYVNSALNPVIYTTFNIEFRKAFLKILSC

[29] = biological target: T1, GABA-A receptor; anion channel (Homo sapiens); assay: Displacement of ABC from rat GABAA receptor central flunitrazepam site at 10 uM; type: protein-complex assay; conditions: target entry is the homologue from another species
[30] = biological target: Alpha-1D adrenergic receptor (Homo sapiens) (UniProt P25100); assay: Displacement of [3H]prazosin from human adrenergic alpha1D receptor at 10 uM
Chain of Alpha-1D adrenergic receptor (Homo sapiens) (P25100 whole entry): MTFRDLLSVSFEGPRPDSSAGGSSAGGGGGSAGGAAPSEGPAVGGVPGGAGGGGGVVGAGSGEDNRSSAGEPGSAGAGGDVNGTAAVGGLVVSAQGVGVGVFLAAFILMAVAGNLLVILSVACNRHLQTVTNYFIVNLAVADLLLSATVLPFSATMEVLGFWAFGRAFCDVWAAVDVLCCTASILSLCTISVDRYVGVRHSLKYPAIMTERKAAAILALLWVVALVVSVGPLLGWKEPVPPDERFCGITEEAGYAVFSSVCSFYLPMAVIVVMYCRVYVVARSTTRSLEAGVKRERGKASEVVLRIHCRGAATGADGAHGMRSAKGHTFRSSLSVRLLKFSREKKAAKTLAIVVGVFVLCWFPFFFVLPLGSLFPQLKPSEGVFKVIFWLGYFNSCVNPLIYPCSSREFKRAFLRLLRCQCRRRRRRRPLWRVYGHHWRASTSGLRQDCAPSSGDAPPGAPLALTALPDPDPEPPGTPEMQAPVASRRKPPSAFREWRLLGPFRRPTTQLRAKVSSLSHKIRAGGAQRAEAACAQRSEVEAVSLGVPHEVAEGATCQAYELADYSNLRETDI

With `CN1CCN(C)/C(=N/c2ccc([N+](=O)[O-])cc2C(=O)Nc2ccccc2)C1` the inhibition at 10 µM (CYP2C9) was 7%, the Stability [1] was 82.9% and the inhibition [2] was -2.63%. It also gave a concentration at 2 h [3] of 190 nM, an inhibition [4] of 0.52% and an inhibition [5] of 4.82%. For the same molecule, the inhibition [6] was -1.17%, the survival at […] [7] was 127% and the inhibition [8] was 7.04%. The inhibition [9] was 35.9%, the inhibition [10] was 12.3% and the inhibition [11] was -0.5%. The Activity (Mus musculus [12]) was “Non-toxic”, the Stability (Plasma) was 65.4% and the inhibition [13] was 20.4%. The inhibition [14] was 0.62%, the inhibition [15] was 25.9% and the inhibition [16] was 3%. The inhibition [17] was “Active”, the Activity (Mus musculus [18]) was “Non-toxic” and the concentration at 2 h [19] was 350 nM. The inhibition at 10 µM (hERG (KCNH2)) was 30%, the “inhibition (INH)” value (Cytochrome P450 1A2) was 1.5% and the inhibition [20] was 1.64%. For the same molecule, the CC50 [21] was greater than 50 µM, the Activity (Mus musculus [22]) was “Non-toxic” and the inhibition [23] was “Active”. The concentration at 20 min [24] was 2680 nM, the inhibition (Rattus norvegicus [25]) was 9.27% and the Stability [26] was 95.9%. For the same molecule, the inhibition (Rattus norvegicus [27]) was 1.61%, the inhibition [28] was -1.53% and the inhibition [29] was 15.2%. For the same molecule, the inhibition [30] was -7.82%.

Reference: ChEMBL document CHEMBL3352189 (J Med Chem, 2014)
